Source: ChEMBL document CHEMBL3044834, “Novel protoporphyrinogen oxidase inhibitors: 3H-pyrazolo[3,4-d][1,2,3]triazin-4-one derivatives” (J Agric Food Chem, 2008)

Legend:
Type in all cases: functional
Amaranthus retroflexus [1] = experiment: Herbicidal activity against Amaranthus retroflexus assessed as inhibition of fresh weed plant weight at 1500 g/ha using pre-emergence treatment protocol
Digitaria sanguinalis [2] = experiment: Herbicidal activity against Digitaria sanguinalis (hairy crabgrass) assessed as inhibition of fresh weed plant weight at 1500 g/ha using pre-emergence treatment protocol
[3] = system: Brassica rapa subsp. oleifera; experiment: Herbicidal activity against Brassica rapa subsp. oleifera assessed as inhibition of fresh weed plant weight at 1500 g/ha using pre-emergence treatment protocol
Echinochloa crus-galli [4] = experiment: Herbicidal activity against Echinochloa crus-galli (barnyard grass) assessed as inhibition of fresh weed plant weight at 1500 g/ha using post-emergence treatment protocol
Procedure, shortened: (§1)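 Test compounds made up as emulsions by dissolving in 100 µL N,N-dimethylformamide, then adding a little Tween 20 and water. For post-emergence, weed seedlings at one leaf and one stem were sprayed at the same rates as the pre-emergence test. Fresh weight was recorded 15 days after treatment and expressed as percent inhibition versus controls. All treatments were run in triplicate.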

[5] = system: Brassica rapa subsp. oleifera; experiment: Herbicidal activity against Brassica rapa subsp. oleifera assessed as inhibition of fresh weed plant weight at 1500 g/ha using post-emergence treatment protocol; procedure, shortened: as §1
Amaranthus retroflexus [6] = experiment: Herbicidal activity against Amaranthus retroflexus assessed as inhibition of fresh weed plant weight at 1500 g/ha using post-emergence treatment protocol; procedure, shortened: as §1
Digitaria sanguinalis [7] = experiment: Herbicidal activity against Digitaria sanguinalis (hairy crabgrass) assessed as inhibition of fresh weed plant weight at 1500 g/ha using post-emergence treatment protocol; procedure, shortened: as §1
Echinochloa crus-galli [8] = experiment: Herbicidal activity against Echinochloa crus-galli (barnyard grass) assessed as inhibition of fresh weed plant weight at 1500 g/ha using pre-emergence treatment protocol

| Compound | inhibition at 1500 g/ha (Amaranthus retroflexus [1]) [%] | inhibition at 1500 g/ha (Digitaria sanguinalis [2]) [%] | inhibition at 1500 g/ha [3] [%] | inhibition at 1500 g/ha (Echinochloa crus-galli [4]) [%] | inhibition at 1500 g/ha [5] [%] | inhibition at 1500 g/ha (Amaranthus retroflexus [6]) [%] | inhibition at 1500 g/ha (Digitaria sanguinalis [7]) [%] | inhibition at 1500 g/ha (Echinochloa crus-galli [8]) [%] |
| --- | --- | --- | --- | --- | --- | --- | --- | --- |
| COc1cc(-n2nnc3c(cnn3C)c2=O)c(F)cc1Cl | 40.5 | 0 | 0 | 1 | 28.3 | 37.5 | 20.6 | 11.3 |
| COCCOCOc1cc(-n2nnc3c(cnn3C)c2=O)c(F)cc1Cl | 51.8 | 2.3 | 0 | 43.6 | 28 | 74.9 | 0 | 5.6 |
| Cn1ncc2c(=O)n(-c3cc(OC/C=C/Cl)c(Cl)cc3F)nnc21 | 0 | 1.4 | 0 | 11.1 | 2.9 | 14 | 0 | 9.7 |
| C=CCOc1cc(-n2nnc3c(cnn3C)c2=O)c(F)cc1Cl | 10.6 | 0 | 7.4 | 28 | 1.2 | 0 | 17.9 | 11 |
| Cn1ncc2c(=O)n(-c3cc(OCC#N)c(Cl)cc3F)nnc21 | 40.5 | 2.3 | 0 | 32.6 | 31.3 | 100 | 0 | 17.5 |
| C=CCN1C(=O)COc2cc(F)c(-n3nnc4c(c(C)nn4C)c3=O)cc21 | 50 | 47.7 | 34.6 | 0 | 0 | 0 | 0 | 22.3 |
| C#CCOc1cc(-n2nnc3c(c(C)nn3C)c2=O)c(F)cc1Cl | 0 | 38.3 | 9.5 | 0 | 0 | 0 | 0 | 0 |
| C#CCOc1cc(-n2nnc3c(cnn3C)c2=O)c(F)cc1Cl | 0 | 0 | 12.7 | 20.8 | 9.2 | 0 | 19.6 | 0 |
| C#CCOc1cc(-n2nnc3c(c(C(F)(F)F)nn3C)c2=O)c(F)cc1Cl | 15.5 | 6.7 | 21.6 | 2.4 | 32.7 | 5.5 | 0 | 0 |
| Cn1ncc2c(=O)n(-c3cc(O)c(Cl)cc3F)nnc21 | 23.7 | 0 | 0 | 13.2 | 27.9 | 25.1 | 9.2 | 3.5 |
| CCCCCOc1cc(-n2nnc3c(cnn3C)c2=O)c(F)cc1Cl | 0 | 0 | 13.9 | 15.3 | 6.1 | 23.2 | 0 | 1.1 |
| C#CCN1C(=O)COc2cc(F)c(-n3nnc4c(c(C)nn4C)c3=O)cc21 | 30 | 57 | 44.4 | 0 | 0 | 0 | 0 | 15.8 |
| C#CCN1C(=O)COc2cc(F)c(-n3nnc4c(c(C(F)(F)F)nn4C)c3=O)cc21 | 0 | 8.3 | 0 | 8.2 | 20.8 | 0 | 0 | 3 |
| CCCCOc1cc(-n2nnc3c(cnn3C)c2=O)c(F)cc1Cl | 0 | 0 | 4.8 | 0 | 16.1 | 16.6 | 0 | 0 |
| CCOc1cc(-n2nnc3c(cnn3C)c2=O)c(F)cc1Cl | 0 | 0 | 29.8 | 20.2 | 21.5 | 70.6 | 0 | 12.4 |
| C=C(Cl)COc1cc(-n2nnc3c(cnn3C)c2=O)c(F)cc1Cl | 11 | 0 | 0 | 31.1 | 0 | 54.1 | 0 | 15.9 |
| C=CCN1C(=O)COc2cc(F)c(-n3nnc4c(cnn4C)c3=O)cc21 | 30.6 | 0 | 17.5 | 9.1 | 20.9 | 20.3 | 27 | 24.4 |
| CCOC(=O)Oc1cc(-n2nnc3c(cnn3C)c2=O)c(F)cc1Cl | 0 | 0 | 0 | 37.7 | 0 | 7.7 | 0 | 19.8 |
| C=CCN1C(=O)COc2cc(F)c(-n3nnc4c(c(C(F)(F)F)nn4C)c3=O)cc21 | 1.2 | 0 | 0 | 13.6 | 12 | 0 | 0 | 0 |
| C=CCOc1cc(-n2nnc3c(c(C)nn3C)c2=O)c(F)cc1Cl | 0 | 0 | 7.8 | 21 | 7.5 | 14.7 | 16.6 | 17.2 |
